Measurements collected from several papers.
Target: Dual specificity mitogen-activated protein kinase kinase 1 (MAP2K1, Homo sapiens, UniProt Q02750)

SMILES	effect on	action	method	tested at	quantity	value
COc1ccc2[nH]c3c4[nH]c5ccc(OC)cc5c4c4c(c3c2c1)C(=O)NC4=O	binding	–	competition with immobilised ligand	1 µM	remaining binding	70%
CO[C@@H]1[C@H](N(C)C(=O)c2ccccc2)C[C@H]2O[C@]1(C)n1c3ccccc3c3c4c(c5c6ccccc6n2c5c31)C(=O)NC4	enzyme activity	inhibitor	–	1 µM	inhibition	30%
COc1ccc2oc(-c3ccc4nc(N)oc4c3)c/c(=N\c3ccccc3NC(=O)CCN)c2c1	binding	–	–	1 µM	remaining binding	102%
Cc1ccc(NC(=O)c2ccnc(C(F)(F)F)c2)cc1-c1cc(OCCO)nc(N2CCOCC2)c1	binding	–	competition with immobilised ligand	1 µM	remaining binding	86%
Cc1cc(O)c(-c2ccc([C@@H](C)CN(C)C)cc2)c2c1[nH]c(=O)c1sccc12	enzyme activity	inhibitor	–	0.1 µM	inhibition	8.68%
C=CC(=O)N1CCC[C@@H](n2nc(-c3ccc(Oc4ccccc4)cc3)c3c(N)ncnc32)C1	enzyme activity	inhibitor	–	1 µM	inhibition	84%
CCCCC(=O)Nc1ccc(-c2ccc3ncn(CCC)c(=O)c3c2)cn1	binding	–	competition with immobilised ligand	0.5 µM	remaining binding	52%
N#Cc1ccc(NC(=O)Nc2ccccc2)cc1	cell-free assay	–	competition with immobilised ligand	25 µM	remaining binding	66%
